Experimental data published in ChEMBL document CHEMBL1135530, “Selective alpha4beta7 integrin antagonists and their potential as antiinflammatory agents” (J Med Chem, 2002).
pIC50: −log10 of the molar value. Peptide text beside a SMILES is read from it.

How the values were obtained:
Integrin alpha-4/beta-7 = biological target: T1, Integrin alpha-4/beta-7 (Homo sapiens, UniProt P13612+P26010); assay: Ability to block the alpha4-beta7 integrin-MAdCAM-1 binding interaction using a protein ELISA format; assay type: protein-complex assay
T1 sequence (P13612 whole entry): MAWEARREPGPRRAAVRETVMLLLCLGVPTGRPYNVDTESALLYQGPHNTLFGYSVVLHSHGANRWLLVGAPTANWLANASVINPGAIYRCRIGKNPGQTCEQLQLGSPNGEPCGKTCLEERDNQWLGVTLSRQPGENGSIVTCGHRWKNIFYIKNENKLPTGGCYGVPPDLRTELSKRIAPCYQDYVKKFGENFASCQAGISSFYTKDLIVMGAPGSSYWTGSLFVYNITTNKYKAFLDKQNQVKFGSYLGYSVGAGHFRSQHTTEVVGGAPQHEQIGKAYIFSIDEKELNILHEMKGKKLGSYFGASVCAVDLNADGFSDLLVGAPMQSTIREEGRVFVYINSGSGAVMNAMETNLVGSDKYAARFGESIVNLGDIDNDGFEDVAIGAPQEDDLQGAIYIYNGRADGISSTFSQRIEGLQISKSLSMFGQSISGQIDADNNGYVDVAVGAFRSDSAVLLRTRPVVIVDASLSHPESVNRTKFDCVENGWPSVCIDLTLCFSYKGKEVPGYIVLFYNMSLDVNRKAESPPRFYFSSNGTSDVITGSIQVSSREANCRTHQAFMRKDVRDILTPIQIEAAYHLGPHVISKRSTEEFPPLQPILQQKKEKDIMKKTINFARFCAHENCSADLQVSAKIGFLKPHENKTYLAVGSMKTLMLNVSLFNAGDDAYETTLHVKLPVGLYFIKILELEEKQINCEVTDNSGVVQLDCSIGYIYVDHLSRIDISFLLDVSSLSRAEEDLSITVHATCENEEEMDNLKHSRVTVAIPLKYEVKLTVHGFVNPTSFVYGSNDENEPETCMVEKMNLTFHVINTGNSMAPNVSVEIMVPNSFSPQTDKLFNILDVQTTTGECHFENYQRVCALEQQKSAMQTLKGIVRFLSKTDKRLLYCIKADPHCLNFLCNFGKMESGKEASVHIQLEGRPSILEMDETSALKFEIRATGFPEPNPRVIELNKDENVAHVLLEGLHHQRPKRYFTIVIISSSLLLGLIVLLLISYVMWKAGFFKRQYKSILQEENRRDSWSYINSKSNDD
T1 sequence (P26010 whole entry): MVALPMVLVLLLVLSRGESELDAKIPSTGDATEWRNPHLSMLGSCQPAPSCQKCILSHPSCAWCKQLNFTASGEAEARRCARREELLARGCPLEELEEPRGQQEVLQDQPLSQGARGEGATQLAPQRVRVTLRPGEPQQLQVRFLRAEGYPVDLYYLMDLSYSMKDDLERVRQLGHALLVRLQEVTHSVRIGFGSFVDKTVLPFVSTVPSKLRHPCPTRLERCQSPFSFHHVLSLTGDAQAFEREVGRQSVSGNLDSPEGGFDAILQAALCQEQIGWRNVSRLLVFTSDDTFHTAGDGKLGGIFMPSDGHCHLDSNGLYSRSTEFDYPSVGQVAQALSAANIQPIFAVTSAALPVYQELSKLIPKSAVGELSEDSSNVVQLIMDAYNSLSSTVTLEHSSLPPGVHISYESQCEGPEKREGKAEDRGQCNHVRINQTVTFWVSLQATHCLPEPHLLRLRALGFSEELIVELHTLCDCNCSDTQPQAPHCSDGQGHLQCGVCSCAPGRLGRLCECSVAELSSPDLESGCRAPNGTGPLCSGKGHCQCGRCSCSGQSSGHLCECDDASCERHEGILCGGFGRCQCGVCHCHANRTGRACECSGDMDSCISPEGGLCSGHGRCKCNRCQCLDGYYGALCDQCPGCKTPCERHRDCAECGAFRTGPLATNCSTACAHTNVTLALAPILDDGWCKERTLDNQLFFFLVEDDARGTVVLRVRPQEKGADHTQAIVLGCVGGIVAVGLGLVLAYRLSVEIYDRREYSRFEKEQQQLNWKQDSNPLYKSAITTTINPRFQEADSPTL
Method in brief: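 Plates coated overnight at 4 °C with anti-human α4 antibody 9F10 (2 µg/mL), blocked in Tris pH 7.5 buffer with 1 mM MnCl2, Tween-20 and 0.5% BSA, then loaded with α4β7 purified from transfected JY cells (2 µg/mL). Compounds (1 nM–200 µM final, triplicate) plus MAdCAM-1-Ig-HRP (1 µg/mL), 2 h room temperature. TMB read at 450 nm; IC50 at half-maximal absorbance.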

Integrin alpha-4/beta-1 = Integrin alpha-4/beta-1 (Homo sapiens, UniProt P05556+P13612); assay: Inhibitory concentration affording 50% inhibition of alpha4-beta1 integrin binding to VCAM-1, using ELISA assay.; assay type: protein-complex assay
Method in brief: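 α4β1 extracted from Ramos cell membranes (lectin chromatography, gel filtration in 1% octylglucoside), with 1 mM MnCl2 throughout. Wells coated with 4 µg/mL recombinant soluble human VCAM-1 (5 N-terminal Ig domains, from CHO cells) and blocked with 1% BSA. Inhibitor and receptor 2 h at 37 °C in Tris pH 7.4. Bound receptor detected with anti-β1 mAb 2D4.6, then HRP anti-mouse and TMB at 450 nm. IC50 at half-maximal absorbance.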

Sequence of Integrin alpha-4/beta-1 (P05556 whole entry, one chain of several, the tested form may be a part): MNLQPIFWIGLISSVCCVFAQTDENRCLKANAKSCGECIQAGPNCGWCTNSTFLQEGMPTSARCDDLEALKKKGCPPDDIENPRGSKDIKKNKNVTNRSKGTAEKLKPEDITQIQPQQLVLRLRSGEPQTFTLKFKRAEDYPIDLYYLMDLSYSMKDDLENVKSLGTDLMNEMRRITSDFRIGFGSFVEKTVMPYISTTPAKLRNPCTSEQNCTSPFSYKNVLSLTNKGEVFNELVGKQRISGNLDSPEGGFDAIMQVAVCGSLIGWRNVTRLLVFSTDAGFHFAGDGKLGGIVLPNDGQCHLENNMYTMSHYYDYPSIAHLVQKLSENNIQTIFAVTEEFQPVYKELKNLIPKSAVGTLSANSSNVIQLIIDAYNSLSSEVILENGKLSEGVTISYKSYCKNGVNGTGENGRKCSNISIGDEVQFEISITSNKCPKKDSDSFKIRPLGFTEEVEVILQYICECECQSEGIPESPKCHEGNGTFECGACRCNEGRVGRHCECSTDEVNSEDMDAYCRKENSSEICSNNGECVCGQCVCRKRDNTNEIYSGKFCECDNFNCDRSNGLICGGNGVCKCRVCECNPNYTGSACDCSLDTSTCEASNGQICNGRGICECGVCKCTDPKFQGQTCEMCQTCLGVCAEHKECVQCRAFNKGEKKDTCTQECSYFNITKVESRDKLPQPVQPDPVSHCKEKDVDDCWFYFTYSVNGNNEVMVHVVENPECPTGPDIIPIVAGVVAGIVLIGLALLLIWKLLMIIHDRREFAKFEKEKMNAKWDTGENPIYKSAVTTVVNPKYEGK

Row | pIC50 (Integrin alpha-4/beta-7) | pIC50 (Integrin alpha-4/beta-1) | SMILES
1 | 5.00 | 4.22 | CC(C)C[C@@H]1NC(=O)[C@H](C)NC(=O)[C@H](CC(=O)O)NC(=O)[C@H](CO)NC(=O)[C@H](CCCN=C(N)N)NC(=O)[C@@H](N)CSSC[C@@H](C(N)=O)NC1=O (HELM PEPTIDE1{C.R.S.D.A.L.C.[am]}$PEPTIDE1,PEPTIDE1,1:R3-7:R3$$$V2.0)
2 | 6.59 | 5.08 | CC(C)C[C@@H]1NC(=O)[C@H]([C@@H](C)O)NC(=O)[C@H](CC(=O)O)NC(=O)[C@H](CO)NC(=O)[C@H](CCCN=C(N)N)NC(=O)[C@@H](NC(=O)[C@@H](N)CC(=O)O)CSSC[C@@H](C(=O)NCC(=O)N[C@@H](CCC(=O)O)C(N)=O)NC1=O (HELM PEPTIDE1{D.C.R.S.D.T.L.C.G.E.[am]}$PEPTIDE1,PEPTIDE1,2:R3-8:R3$$$V2.0)
3 | 6.92 | 5.38 | CC(C)C[C@@H]1NC(=O)[C@H]([C@@H](C)O)NC(=O)[C@H](CC(=O)O)NC(=O)[C@H](CO)NC(=O)[C@H](CCCNC(=N)N)NC(=O)[C@@H](N)CSSC[C@@H](C(N)=O)NC1=O
4 | 5.35 | 4.23 | CC(C)[C@@H]1NC(=O)[C@H]([C@@H](C)O)NC(=O)[C@H](CC(=O)O)NC(=O)[C@H](CO)NC(=O)[C@H](CCCNC(=N)N)NC(=O)[C@@H](N)CSSC[C@@H](C(N)=O)NC1=O
5 | 5.66 | 5.49 | CSCC[C@@H]1NC(=O)[C@H](CCCN=C(N)N)NC(=O)[C@@H](N)CSSC[C@@H](C(N)=O)NC(=O)[C@H](CC(C)C)NC(=O)[C@H]([C@@H](C)O)NC(=O)[C@H](CC(=O)O)NC1=O
6 | 6.26 | 7.30 | CC(C)C[C@@H]1NC(=O)[C@H]([C@@H](C)O)NC(=O)[C@H](CC(=O)O)NC(=O)[C@H](CO)NC(=O)[C@H](Cc2ccccc2)NC(=O)[C@@H](N)CSSC[C@@H](C(N)=O)NC1=O
7 | < 4.00 | < 4.00 | CC(C)C[C@@H]1NC(=O)[C@H]([C@@H](C)O)NC(=O)[C@H](C)NC(=O)[C@H](CO)NC(=O)[C@H](CCCN=C(N)N)NC(=O)[C@@H](N)CSSC[C@@H](C(N)=O)NC1=O (HELM PEPTIDE1{C.R.S.A.T.L.C.[am]}$PEPTIDE1,PEPTIDE1,1:R3-7:R3$$$V2.0)
8 | 4.40 | 4.43 | C[C@@H](O)[C@@H]1NC(=O)[C@H](CC(=O)O)NC(=O)[C@H](CO)NC(=O)[C@H](CCCNC(=N)N)NC(=O)[C@@H](N)CSSC[C@@H](C(N)=O)NC(=O)[C@@H]2CCCN2C1=O
9 | 5.68 | 5.13 | CC(C)C[C@@H]1NC(=O)[C@H]([C@@H](C)O)NC(=O)[C@H](CC(=O)O)NC(=O)[C@H]([C@@H](C)O)NC(=O)[C@H](CCCN=C(N)N)NC(=O)[C@@H](N)CSSC[C@@H](C(N)=O)NC1=O
10 | < 4.00 | < 4.00 | CC(C)C[C@H]1NC(=O)[C@H]([C@H](C)O)NC(=O)[C@H](CC(=O)O)NC(=O)[C@H](CO)NC(=O)[C@@H](CCCN=C(N)N)NC(=O)[C@H](N)CSSC[C@H](C(N)=O)NC1=O
11 | 6.89 | 8.05 | CC(C)C[C@@H]1NC(=O)[C@H]([C@@H](C)O)NC(=O)[C@H](CC(=O)O)NC(=O)[C@H](CO)NC(=O)[C@H](Cc2ccc(O)cc2)NC(=O)[C@@H](N)CSSC[C@@H](C(N)=O)NC1=O
12 | 6.72 | 5.38 | CSCC[C@H](N)C(=O)N[C@@H](CC(=O)O)C(=O)N[C@H]1CSSC[C@@H](C(=O)NCC(=O)N[C@@H](CCC(=O)O)C(N)=O)NC(=O)[C@H](CC(C)C)NC(=O)[C@H]([C@@H](C)O)NC(=O)[C@H](CC(=O)O)NC(=O)[C@H](CO)NC(=O)[C@H](CCCNC(=N)N)NC1=O (HELM PEPTIDE1{M.D.C.R.S.D.T.L.C.G.E.[am]}$PEPTIDE1,PEPTIDE1,3:R3-9:R3$$$V2.0)
13 | 6.89 | 6.40 | CC(C)C[C@@H]1NC(=O)[C@H]([C@@H](C)O)NC(=O)[C@H](CC(=O)O)NC(=O)[C@H](CO)NC(=O)[C@H](CCCNC(=N)N)NC(=O)[C@@H](N)CSSC[C@@H](C(=O)O)NC1=O
14 | 5.96 | 5.55 | CC(C)C[C@@H]1NC(=O)[C@H]([C@@H](C)O)NC(=O)[C@H](CC(=O)O)NC(=O)[C@H](CO)NC(=O)[C@H](C)NC(=O)[C@@H](N)CSSC[C@@H](C(N)=O)NC1=O (HELM PEPTIDE1{C.A.S.D.T.L.C.[am]}$PEPTIDE1,PEPTIDE1,1:R3-7:R3$$$V2.0)
15 | 6.60 | 5.82 | CC(C)C[C@@H]1NC(=O)[C@H]([C@@H](C)O)NC(=O)[C@H](CC(=O)O)NC(=O)[C@H](CO)NC(=O)[C@H](CCCCN)NC(=O)[C@@H](N)CSSC[C@@H](C(N)=O)NC1=O
16 | 4.52 | 5.52 | CC(C)C[C@@H]1NC(=O)[C@H]([C@@H](C)O)NC(=O)[C@H](CCC(=O)O)NC(=O)[C@H](CO)NC(=O)[C@H](CCCN=C(N)N)NC(=O)[C@@H](N)CSSC[C@@H](C(N)=O)NC1=O
17 | 5.66 | 5.44 | CC(C)C[C@@H]1NC(=O)[C@H]([C@@H](C)O)NC(=O)[C@H](CC(=O)O)NC(=O)[C@H](C)NC(=O)[C@H](CCCNC(=N)N)NC(=O)[C@@H](N)CSSC[C@@H](C(N)=O)NC1=O (HELM PEPTIDE1{C.R.A.D.T.L.C.[am]}$PEPTIDE1,PEPTIDE1,1:R3-7:R3$$$V2.0)
18 | 3.76 | 4.06 | CC(C)C[C@@H]1NC(=O)[C@H]([C@@H](C)O)NC(=O)[C@H](CC(N)=O)NC(=O)[C@H](CO)NC(=O)[C@H](CCCNC(=N)N)NC(=O)[C@@H](N)CSSC[C@@H](C(N)=O)NC1=O
19 | 6.19 | 4.93 | CSCC[C@H](N)C(=O)N[C@@H](CC(=O)O)C(=O)N[C@H]1CSSC[C@@H](C(N)=O)NC(=O)[C@H](CC(C)C)NC(=O)[C@H]([C@@H](C)O)NC(=O)[C@H](CC(=O)O)NC(=O)[C@H](CO)NC(=O)[C@H](CCCN=C(N)N)NC1=O (HELM PEPTIDE1{M.D.C.R.S.D.T.L.C.[am]}$PEPTIDE1,PEPTIDE1,3:R3-9:R3$$$V2.0)
20 | 4.96 | < 4.00 | C[C@@H](O)[C@@H]1NC(=O)[C@H](CC(=O)O)NC(=O)[C@H](CO)NC(=O)[C@H](CCCN=C(N)N)NC(=O)[C@@H](N)CSSC[C@@H](C(N)=O)NC(=O)CNC1=O
21 | 5.89 | 4.92 | CSCC[C@H](NC(=O)[C@H](CC(C)C)NC(=O)[C@H](Cc1c[nH]c2ccccc12)NC(=O)[C@H](CCCN=C(N)N)NC(=O)[C@H](CCC(=O)O)NC(=O)[C@H](Cc1c[nH]c2ccccc12)NC(C)=O)C(=O)N[C@@H](CC(=O)O)C(=O)N[C@H]1CSSC[C@@H](C(=O)NCC(=O)N[C@@H](CCC(=O)O)C(=O)N[C@@H](CO)C(=O)N[C@@H](Cc2c[nH]cn2)C(=O)N[C@@H](CCC(N)=O)C(=O)N[C@@H](CCC(=O)O)C(N)=O)NC(=O)[C@H](CC(C)C)NC(=O)[C@H]([C@@H](C)O)NC(=O)[C@H](CC(=O)O)NC(=O)[C@H](CO)NC(=O)[C@H](CCCN=C(N)N)NC1=O (HELM PEPTIDE1{[ac].W.E.R.W.L.M.D.C.R.S.D.T.L.C.G.E.S.H.Q.E.[am]}$PEPTIDE1,PEPTIDE1,9:R3-15:R3$$$V2.0)
